Experimental data from different studies.
Lines come from different studies, so protocols differ.
Target: Adenosine receptor A1 (ADORA1, Homo sapiens, UniProt P30542)
Residues used in one study (P30542 1-326): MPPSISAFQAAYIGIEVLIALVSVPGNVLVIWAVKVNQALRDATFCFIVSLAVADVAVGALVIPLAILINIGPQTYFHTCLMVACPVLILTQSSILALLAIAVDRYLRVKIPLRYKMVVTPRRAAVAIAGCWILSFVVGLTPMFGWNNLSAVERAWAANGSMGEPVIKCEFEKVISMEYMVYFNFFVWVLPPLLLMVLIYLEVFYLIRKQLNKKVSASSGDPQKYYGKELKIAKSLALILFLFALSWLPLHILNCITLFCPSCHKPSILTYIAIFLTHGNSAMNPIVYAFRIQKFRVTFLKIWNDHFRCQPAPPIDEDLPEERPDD

Structure (SMILES) | observed | method | concentration | inhibition [%]
C[C@H](C(=O)N[C@H]1COc2ccccc2[C@@H]1S(C)(=O)=O)c1ccc(F)cc1 | cell-free assay |  | 10 µM | 1
CSC[C@@]12C[C@@H]1[C@@H](n1cnc3c(NC(C4CCCC4)C4CCCC4)nc(SC)nc31)[C@H](O)[C@@H]2O | ligand displacement | radioligand | 10 µM | 15
c1ccc(C(NCCNC(c2ccccc2)c2ccccc2)c2ccccc2)cc1 | cell-free assay |  | 10 µM | 30
CC(C)N1CCC[C@H]1CNC(=O)c1cn(C2CCCC2)c(=O)c2c1c1ccccc1n2C | ligand displacement | radioligand | 10 µM | -1
CN(CCN1CCC(OC(=O)Nc2ccccc2-c2ccccc2)CC1)C(=O)c1ccc(CN2CCC(C(N)=O)CC2)cc1 | ligand displacement | radioligand | 1 µM | 0
COc1ccc(SC[C@@]23C[C@@H]2[C@@H](n2cnc4c(NC(C5CCCC5)C5CCCC5)nc(Cl)nc42)[C@H](O)[C@@H]3O)cc1OC | ligand displacement | radioligand | 10 µM | 39
COCc1c(-c2cc3cc(C)cc(OC)c3s2)c2c(N)ncnn2c1CN1CCNC(=O)C1 | ligand displacement | radioligand | 10 µM | 16
O=C(Nc1cccnn1)N1CCN([C@@H]2CCOc3cc(C(F)(F)F)ccc32)CC1 | cell-free assay |  | 20 µM | 17
CCN(CC)CCCC[C@H](NC(=O)[C@H](CC(C)C)NC(=O)[C@H](C)NC(=O)[C@H](Cc1ccccc1)NC(=O)c1ccc(C(C)(C)C)cc1)C(=O)N[C@@H](CO)C(=O)OC | ligand displacement | radioligand | 10 µM | 4
COc1ccc(S(=O)(=O)N2CCCCC2)cc1C | ligand displacement | radioligand | 10 µM | < 30
CCSC[C@@]12C[C@@H]1[C@@H](n1cnc3c(NC(C4CCCC4)C4CCCC4)nc(Cl)nc31)[C@H](O)[C@@H]2O | ligand displacement | radioligand | 10 µM | 54
